Source: article PMC7067668 (Journal of biological inorganic chemistry : JBIC : a …, 2019)
Starred links: 1 amine or outer side, 2 acyl side, 3 side chain; linkers in the order of their positions; H or OH if unused. Non-standard residues stand in square brackets, D forms with d. Residues, ends and D or L forms follow the SMILES beside them. *: point of attachment. NOTA(2S-Bn(4-NHCS)) = O=C(O)CN1CCN(CC(=O)O)C[C@H](Cc2ccc(NC(=S)*)cc2)N(CC(=O)O)CC1; NH(CH2CH2O)4CH2CO = O=C(COCCOCCOCCOCCN[*:1])[*:2]; Acryloyl(3-(3-pyridyl),E) = O=C(/C=C/c1cccnc1)*; X1 = O=C(Cc1ccc(N[*:1])cc1)[*:2]; Aad = N[C@@H](CCCC(=O)O)C(=O)O; NH(2-Me-phenyl) = Cc1ccccc1N*; Ac6c = NC1(C(=O)O)CCCCC1; CO = O=C([*:1])[*:2]

How the values were obtained:
B16F10 cells = assay: Cell uptake and internalization; format: cell-based, mouse; conditions: co-incubation with 10 μg unlabeled LLP2A-PEG4 per well, n = 3
How it was run: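 Radiotracer uptake in B16F10 cells, grown in DMEM with 10% FBS at 37°C, 5% CO2, seeded at 200,000 cells/well 24 h before. Cells were rinsed with HBSS, then given DMEM with 0.1% BSA and 1 mM Mn²⁺ plus ~74 kBq/well Al¹⁸F- or ⁶⁸Ga-labeled test compound, with or without 10 μg/well unlabeled peptide. Sampling was at 0.5, 1, 2 h (⁶⁸Ga) or up to 4 h (¹⁸F). Cells were PBS-washed and gamma-counted.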

[1] = test system: mice bearing B16F10 xenografts; assay: Ex vivo biodistribution; format: in vivo, mouse; conditions: n = 5; for liver uptake: i.v. 5.5–7.4 MBq (100–200 pmol)
How it was run: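 Female C57BL/6 mice (four weeks old) carried subcutaneous right-shoulder B16F10 grafts (one million cells in PBS). Radiolabeled test compound was injected intravenously at 5.5–7.4 MBq (100–200 pmol), with or without 100 μg unlabeled peptide. Mice were sacrificed at 0.5, 1, 2 h p.i. (4 h for the ¹⁸F tracer). Organs and tumor were weighed and gamma-counted, expressed as %ID/g, n = 5.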

B16F10 xenografts = assay: Micro-PET imaging, B16F10 xenografts; format: in vivo, mouse; conditions: co-injection of 100 μg unlabeled LLP2A-PEG4; 4 mice per group
How it was run: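 Female C57BL/6 mice bore subcutaneous right-shoulder B16F10 grafts (one million cells). They received intravenous Al¹⁸F- or ⁶⁸Ga-labeled test compound, 5.5–7.4 MBq (100–200 pmol), co-injected with 100 μg unlabeled peptide. Static small-animal PET was acquired under 2% isoflurane at 0.5, 1, 2 h p.i. (plus 4 h for ¹⁸F).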

A375 xenografts = assay: Micro-PET imaging, VLA-4-negative A375 xenografts; format: in vivo, mouse; conditions: BALB/c nude mice, 0.5 h, 1 h, 2 h p.i., 5.5–7.4 MBq
How it was run: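 Female BALB/c nude mice carried subcutaneous right-shoulder A375 (VLA-4-negative) grafts of one million cells in PBS. ⁶⁸Ga-labeled test compound was injected intravenously at 5.5–7.4 MBq (100–200 pmol). Static small-animal PET was acquired under 2% isoflurane anesthesia at 0.5, 1 and 2 h p.i.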

Row | Compound | reduction of cell uptake by blocking dose (B16F10 cells) | bone uptake ([1]; 0.5 h p.i., B16F10 tumor mice) | tumor uptake ([1]; 0.5 h p.i.) | liver uptake ([1]; 1 h p.i., B16F10 tumor mice) | tumor-to-blood ratio ([1]; 1 h p.i.) | colon uptake ([1]; 2 h p.i., B16F10 tumor mice) | kidney uptake ([1]; 2 h p.i., B16F10 tumor mice) | liver uptake ([1]; 2 h p.i., B16F10 tumor mice) | tumor-to-blood ratio ([1]; 2 h p.i.) | activity accumulation in B16F10 xenografts with blocking agent (PET) (B16F10 xenografts) | accumulation in VLA-4-negative A375 xenografts (PET) (A375 xenografts)
1 | Cc1ccccc1NC(=O)Nc1ccc(CC(=O)N[C@@H](CCCCNC(=O)/C=C/c2cccnc2)C(=O)N[C@@H](CCCC(=O)O)C(=O)NC2(C(=O)NCCOCCOCCOCCOCC(=O)N[C@@H](CCCCNC(=S)Nc3ccc(C[C@H]4CN(CC(=O)O)CCN(CC(=O)O)CCN4CC(=O)O)cc3)C(N)=O)CCCCC2)cc1 [^68Ga-NOTA-PEG4-LLP2A, metal not drawn] ({NH(2-Me-phenyl)-CO}-[X1]K(Acryloyl(3-(3-pyridyl),E))[Aad][Ac6c][NH(CH2CH2O)4CH2CO]K(NOTA(2S-Bn(4-NHCS)))-NH2) | 79.2% | 5.75 ± 2.04 %ID/g | 6.77 ± 1.77 %ID/g | 15.3 ± 1.7 %ID/g | 3.3 ± 0.5 | 2.1 ± 0.2 %ID/g | 4.5 ± 0.3 %ID/g | 8.0 ± 0.8 %ID/g | 7.3 ± 0.6 | significantly reduced | did not show specific accumulation
2 | Cc1ccccc1NC(=O)Nc1ccc(CC(=O)N[C@@H](CCCCNC(=O)/C=C/c2cccnc2)C(=O)N[C@@H](CCCC(=O)O)C(=O)NC2(C(=O)NCCOCCOCCOCCOCC(=O)N[C@@H](CCCCNC(=S)Nc3ccc(C[C@H]4CN(CC(=O)O)CCN(CC(=O)O)CCN4CC(=O)O)cc3)C(N)=O)CCCCC2)cc1 [Al^18F-NOTA-PEG4-LLP2A] ({NH(2-Me-phenyl)-CO}-[X1]K(Acryloyl(3-(3-pyridyl),E))[Aad][Ac6c][NH(CH2CH2O)4CH2CO]K(NOTA(2S-Bn(4-NHCS)))-NH2) | 61.7% | – | – | – | – | – | – | – | – | significantly reduced | –
